pIC50: −log10 of the molar value. The source made the active and inactive calls. The calls are words filed in the database; no cut-off is given here.
Key:
[1] = Cytotoxicity against PHA-induced human PBL cells assessed as inhibition of cell growth measured after 72 hrs by MTT assay; assay type: toxicity, cell-based; conditions: PHA-induced human peripheral blood lymphocytes (PBL)
SR = assay: Antiproliferative activity against human SR cells assessed as growth inhibition incubated for 72 hrs by MTT assay; assay type: functional
[2] = Antiproliferative activity against human MINO cells assessed as reduction in cell proliferation at 1 uM measured after 72 hrs by MTT assay relative to control; assay type: functional; parameters: scale not given: the % may be the effect or the level left
Method in brief: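 Single-dose screen at 1 μM for 72 h at 37 °C, 5% CO2 (DMSO ≤0.1%). Cells in RPMI-1640 with 20% FBS, seeded at 5,000–10,000 cells/well. MTT added for 4 h, SDS lysis, A570 read with medium-only blanks. Percent proliferation relative to untreated cells, run in triplicate.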

VL51 [3] = assay: Antiproliferative activity against human VL51 cells assessed as reduction in cell proliferation at 1 uM measured after 72 hrs by MTT assay relative to control; assay type: functional; parameters: scale not given: the % may be the effect or the level left
Method in brief: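 Single-dose 1 μM screen in lymphoma cells (RPMI-1640, 20% FBS; 5,000–10,000 cells/well), 72 h at 37 °C, 5% CO2, DMSO ≤0.1%. MTT for 4 h, SDS lysis, absorbance at 570 nm. Proliferation expressed as percent of untreated control.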

[4] = Cytotoxicity against resting human PBL cells assessed as inhibition of cell growth measured after 72 hrs by MTT assay; assay type: toxicity, cell-based; conditions: resting human peripheral blood lymphocytes (PBL)
NCI-H226 = assay: Antiproliferative activity against human NCI-H226 cells assessed as growth inhibition incubated for 72 hrs by MTT assay; assay type: functional
NCI-H522 = assay: Antiproliferative activity against human NCI-H522 cells assessed as growth inhibition incubated for 72 hrs by MTT assay; assay type: functional
VL51 [5] = assay: Induction of cell cycle arrest in human VL51 cells assessed as reduction in accumulation of cells at S phase at 1 uM incubated for 24 hrs by PI staining based flow cytometry analysis; assay type: functional
Method in brief: (§1)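 Seeding in 6-well plates, 2 mL medium: A549 5×10^4, CCRF-CEM 2.5×10^5, VL51 2.0×10^5. 24 h treatment, A549 detached with trypsin-EDTA. Cells fixed in 70% ice-cold ethanol, PI-labelled, analysed by flow cytometry. Mean of two independent experiments.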

Tubulin = assay: Inhibition of tubulin assembly (unknown origin); assay type: protein-complex assay, Homo sapiens
HOP-62 = assay: Antiproliferative activity against human HOP-62 cells assessed as growth inhibition incubated for 72 hrs by MTT assay; assay type: functional
HOP-92 = assay: Antiproliferative activity against human HOP-92 cells assessed as growth inhibition incubated for 72 hrs by MTT assay; assay type: functional
NCI/ADR-RES = assay: Antiproliferative activity against human NCI-ADR-RES cells assessed as growth inhibition incubated for 72 hrs by MTT assay; assay type: functional
CCRF-CEM [6] = assay: Antiproliferative activity against human CCRF-CEM cells assessed as growth inhibition incubated for 72 hrs by MTT assay; assay type: functional
CCRF-CEM [7] = assay: Induction of cell cycle arrest in human CCRF-CEM cells assessed as reduction in accumulation of cells at S phase at 1 uM incubated for 24 hrs by PI staining based flow cytometry analysis; assay type: functional; method in brief: as §1
MOLT-4 = assay: Antiproliferative activity against human MOLT-4 cells assessed as growth inhibition incubated for 72 hrs by MTT assay; assay type: functional
K562 = assay: Antiproliferative activity against human K562 cells assessed as growth inhibition incubated for 72 hrs by MTT assay; assay type: functional
[8] = Antiproliferative activity against human MINO cells assessed as cell growth inhibition measured after 72 hrs by MTT assay; assay type: functional, cell-based
Method in brief: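 Lymphoma cells in RPMI-1640 with 20% FBS, seeded at 5,000–10,000 cells/well depending on doubling time. Exposed for 72 h at 37 °C, 5% CO2 to a 1:2 serial dilution from 0 to 10 μM (DMSO ≤0.1%). MTT from a 5 mg/mL stock was added for 4 h, cells were lysed with 25% SDS, and A570 was read against medium-only blanks. IC50 from triplicate assays.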

MCF7 = assay: Antiproliferative activity against human MCF7 cells assessed as growth inhibition incubated for 72 hrs by MTT assay; assay type: functional
CAKI-1 = assay: Antiproliferative activity against human CAKI-1 cells assessed as growth inhibition incubated for 72 hrs by MTT assay; assay type: functional
A498 = assay: Antiproliferative activity against human A498 cells assessed as growth inhibition incubated for 72 hrs by MTT assay; assay type: functional
HL-60(TB) = assay: Antiproliferative activity against human HL-60(TB) cells assessed as growth inhibition incubated for 72 hrs by […]; assay type: functional
Method in brief: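 NCI 60-cell-line panel screen. […] Compounds were dissolved in DMSO as 10 mM stocks, and DMSO in the assays stayed at or below 0.1%.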

SW-620 = assay: Antiproliferative activity against human SW-620 cells assessed as growth inhibition incubated for 72 hrs by MTT assay; assay type: functional
HCT-116 = assay: Antiproliferative activity against human HCT-116 cells assessed as growth inhibition incubated for 72 hrs by MTT assay; assay type: functional
SK-MEL-5 = assay: Antiproliferative activity against human SK-MEL-5 cells assessed as growth inhibition incubated for 72 hrs by MTT assay; assay type: functional
MDA-MB-231 = assay: Antiproliferative activity against human MDA-MB-231 cells assessed as growth inhibition incubated for 72 hrs by MTT assay; assay type: functional
NCI-H460 = assay: Antiproliferative activity against human NCI-H460 cells assessed as growth inhibition incubated for 72 hrs by MTT assay; assay type: functional
DU-145 = assay: Antiproliferative activity against human DU-145 cells assessed as growth inhibition incubated for 72 hrs by MTT assay; assay type: functional
VL51 [9] = assay: Induction of apoptosis in human VL51 cells assessed as increase in apoptotic cells incubated for 48 hrs by annexin V-FITC and PI staining based flow cytometry analysis; assay type: functional, cell-based; conditions: dose 1-5 µM
Method in brief: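 Cells exposed to several concentrations for 48 h, then stained with annexin V-FITC and PI and read by flow cytometry (FL1/FL3). Apoptotic cells = annexin V-positive plus annexin V/PI double-positive. Mean of three independent experiments.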

SNB-75 = assay: Antiproliferative activity against human SNB-75 cells assessed as growth inhibition incubated for 72 hrs by MTT assay; assay type: functional
PC-3 = assay: Antiproliferative activity against human PC-3 cells assessed as growth inhibition incubated for 72 hrs by MTT assay; assay type: functional
U-251 = assay: Antiproliferative activity against human U-251 cells assessed as growth inhibition incubated for 72 hrs by MTT assay; assay type: functional
SNB-19 = assay: Antiproliferative activity against human SNB-19 cells assessed as growth inhibition incubated for 72 hrs by MTT assay; assay type: functional
VL51 [10] = assay: Induction of mitochondrial membrane potential depolarization in human VL51 cells at 0.5 to 1 uM measured after 24 hrs by JC-1 fluorescent dye based flow cytometry analysis; assay type: functional, cell-based; conditions: dose 0.5-1 µM
Method in brief: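 VL51 cells treated 24 h at 0.5 and 1.0 μM, labelled with JC-1, analysed by flow cytometry in FL1 and FL2 channels.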

NCI-H23 = assay: Antiproliferative activity against human NCI-H23 cells assessed as growth inhibition incubated for 72 hrs by MTT assay; assay type: functional

SMILES | IC50 at 72 h [1] [nM] | GI50 (SR) [nM] | Activity [2] [%] | Activity (VL51 [3]) [%] | IC50 at 72 h [4] [nM] | GI50 (NCI-H226) [nM] | GI50 (NCI-H522) [nM] | Activity (VL51 [5]) | pIC50 (Tubulin) | GI50 (HOP-62) [nM] | GI50 (HOP-92) [nM] | GI50 (NCI/ADR-RES) [nM] | GI50 (CCRF-CEM [6]) [nM] | Activity (CCRF-CEM [7]) | GI50 (MOLT-4) [nM] | GI50 (K562) [nM] | pIC50 [8] | GI50 (MCF7) [nM] | GI50 (CAKI-1) [nM] | GI50 (A498) [nM] | also measured
COc1ccc(Cn2cc3c(c2-c2cc(OC)c(OC)c(OC)c2)CCCc2cnoc2-3)cc1 | > 10000 | 360 | >50 | >50 | > 10000 | 1990 | 980 | Active | < 4.70 | 2220 | 1270 | 540 | 410 | Active | 800 | 420 | 6.05 | 440 | 490 | 690 | GI50 (HL-60(TB)): 350 nM; GI50 (SW-620): 470 nM; GI50 (HCT-116): 390 nM; GI50 (SK-MEL-5): 2000 nM; GI50 (MDA-MB-231): 2540 nM; GI50 (NCI-H460): 500 nM; GI50 (DU-145): 4110 nM; Activity (VL51 [9]): Dose-Dependent Effect; GI50 (SNB-75): 870 nM; GI50 (PC-3): 850 nM; GI50 (U-251): 4470 nM; GI50 (SNB-19): 1530 nM; Activity (VL51 [10]): Active; GI50 (NCI-H23): 2620 nM
COc1ccc(Cn2cc3c(c2-c2cc(OC)c(OC)c(OC)c2)CCCc2cnoc2-3)cc1N | > 10000 | 360 | >50 | >50 | > 10000 | 2540 | 260 | Active | 4.74 | 690 | 520 | 600 | 440 | Active | 650 | 390 | 6.40 | 420 | 580 | 360 | GI50 (HL-60(TB)): 300 nM; GI50 (SW-620): 430 nM; GI50 (HCT-116): 400 nM; GI50 (SK-MEL-5): 1130 nM; GI50 (MDA-MB-231): 1150 nM; GI50 (NCI-H460): 400 nM; GI50 (DU-145): 840 nM; Activity (VL51 [9]): Dose-Dependent Effect; GI50 (SNB-75): 380 nM; GI50 (PC-3): 430 nM; GI50 (U-251): 510 nM; GI50 (SNB-19): 810 nM; Activity (VL51 [10]): Active; GI50 (NCI-H23): 1340 nM
